Laboratory results reported in ChEMBL document CHEMBL2375313, “Synthesis, in vitro antitumor evaluation and DNA-binding study of novel tetrahydroquinolines and some derived tricyclic and tetracyclic ring systems” (Eur J Med Chem, 2013).
The source made the active and inactive calls. No cut-off for these calls is given here.

How the values were obtained:
[1] = Binding affinity to DNA (unknown origin) at 5 mg/mL by RP-TLC plate analysis
Method in brief: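 Reversed-phase C18 TLC plates pre-developed in methanol/water 8:2. Compound spotted at origin (5 mg/mL in methanol), then DNA (1 mg/mL in water/methanol 8:2) applied at the same spot. Plates developed in the same eluent; DNA located by anisaldehyde spray (blue). Ethidium bromide as positive control.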

[2] = Displacement of methyl green from DNA (unknown origin) after 24 hrs
Method in brief: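 DNA-methyl green complex was stirred in 0.05 M Tris-HCl pH 7.5 with 7.5 mmol MgSO4 at 37 °C for 24 h. Compound was dried down from EtOH in tubes and the DNA-methyl green solution added. A630 was read initially and after 24 h dark incubation at room temperature, corrected and normalized to untreated complex. IC50 is the concentration giving a 50% absorbance decrease; mean ± SD, n = 6.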

[3] = test system: OVCAR-4; assay: Cytotoxicity against human OVCAR4 cells assessed as growth inhibition at 10 uM after 48 hrs by sulphorhodamine B assay; format: functional; conditions: OVCAR-4, 48 h, read-out: GI
Method in brief: (§1)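 NCI-60 one-dose screen per the NCI Drug Evaluation Branch protocol. Cells given a single 10 µM concentration with 48 h continuous exposure. Growth estimated by sulphorhodamine B protein assay. Result expressed as percentage growth inhibition relative to untreated growth.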

[4] = test system: PC-3; assay: Cytotoxicity against human PC3 cells assessed as growth inhibition at 10 uM after 48 hrs by sulphorhodamine B assay; format: functional; conditions: PC-3, 48 h, read-out: GI; method in brief: as §1
[5] = test system: SR; assay: Cytotoxicity against human SR cells assessed as growth inhibition at 10 uM after 48 hrs by sulphorhodamine B assay; format: functional; conditions: read-out: GI; method in brief: as §1
[6] = test system: K562; assay: Cytotoxicity against human K562 cells assessed as growth inhibition at 10 uM after 48 hrs by sulphorhodamine B assay; format: functional; conditions: K562, 48 h, read-out: GI; method in brief: as §1
[7] = test system: HOP-92; assay: Cytotoxicity against human HOP92 cells assessed as growth inhibition at 10 uM after 48 hrs by sulphorhodamine B assay; format: functional; conditions: HOP-92, 48 h, read-out: GI; method in brief: as §1
[8] = test system: A549; assay: Cytotoxicity against human A549 cells assessed as growth inhibition at 10 uM after 48 hrs by sulphorhodamine B assay; format: functional; conditions: A549, 48 h, read-out: GI; method in brief: as §1
[9] = test system: UACC-62; assay: Cytotoxicity against human UACC62 cells assessed as growth inhibition at 10 uM after 48 hrs by sulphorhodamine B assay; format: functional; conditions: UACC-62, 48 h, read-out: GI; method in brief: as §1
[10] = test system: HCT-116; assay: Cytotoxicity against human HCT116 cells assessed as growth inhibition at 10 uM after 48 hrs by sulphorhodamine B assay; format: functional; conditions: HCT-116, 48 h, read-out: GI; method in brief: as §1
[11] = test system: RPMI-8226; assay: Cytotoxicity against human RPMI8226 cells assessed as growth inhibition at 10 uM after 48 hrs by sulphorhodamine B assay; format: functional; conditions: RPMI-8226, 48 h, read-out: GI; method in brief: as §1
[12] = test system: MDA-MB-435; assay: Cytotoxicity against human MDA-MB-435 cells assessed as growth inhibition at 10 uM after 48 hrs by sulphorhodamine B assay; format: functional; conditions: MDA-MB-435, 48 h, read-out: GI; method in brief: as §1
[13] = test system: NCI/ADR-RES; assay: Cytotoxicity against human NCI/ADR-RES cells assessed as growth inhibition at 10 uM after 48 hrs by sulphorhodamine B assay; format: functional; conditions: read-out: GI; method in brief: as §1
[14] = test system: IGROV-1; assay: Cytotoxicity against human IGROV1 cells assessed as growth inhibition at 10 uM after 48 hrs by sulphorhodamine B assay; format: functional; conditions: IGROV-1, 48 h, read-out: GI; method in brief: as §1
[15] = test system: SK-MEL-2; assay: Cytotoxicity against human SK-MEL-2 cells assessed as growth inhibition at 10 uM after 48 hrs by sulphorhodamine B assay; format: functional; conditions: SK-MEL-2, 48 h, read-out: GI; method in brief: as §1
[16] = test system: SF-268; assay: Cytotoxicity against human SF268 cells assessed as growth inhibition at 10 uM after 48 hrs by sulphorhodamine B assay; format: functional; conditions: SF-268, 48 h, read-out: GI; method in brief: as §1
[17] = test system: MDA-MB-468; assay: Cytotoxicity against human MDA-MB-468 cells assessed as growth inhibition at 10 uM after 48 hrs by sulphorhodamine B assay; format: functional; conditions: MDA-MB-468, 48 h, read-out: GI; method in brief: as §1
[18] = test system: SK-MEL-5; assay: Cytotoxicity against human SK-MEL-5 cells assessed as growth inhibition at 10 uM after 48 hrs by sulphorhodamine B assay; format: functional; conditions: SK-MEL-5, 48 h, read-out: GI; method in brief: as §1
[19] = test system: HL-60(TB); assay: Cytotoxicity against human HL-60(TB) cells assessed as growth inhibition at 10 uM after 48 hrs by sulphorhodamine B assay; format: functional; conditions: HL-60, 48 h, read-out: GI
Method in brief: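 NCI-60 one-dose primary screen run to the Drug Evaluation Branch protocol. Cells are exposed to a single 10 µM concentration for 48 h continuously, and growth is read by SRB protein assay. Data are reported as percent growth of treated cells, expressed as % growth inhibition.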

[20] = test system: UO-31; assay: Cytotoxicity against human UO31 cells assessed as growth inhibition at 10 uM after 48 hrs by sulphorhodamine B assay; format: functional; conditions: UO-31, 48 h, read-out: GI; method in brief: as §1
[21] = test system: SF-295; assay: Cytotoxicity against human SF295 cells assessed as growth inhibition at 10 uM after 48 hrs by sulphorhodamine B assay; format: functional; conditions: SF-295, 48 h, read-out: GI; method in brief: as §1
[22] = test system: OVCAR-5; assay: Cytotoxicity against human OVCAR5 cells assessed as growth inhibition at 10 uM after 48 hrs by sulphorhodamine B assay; format: functional; conditions: OVCAR-5, 48 h, read-out: GI; method in brief: as §1
[23] = test system: Hs-578T; assay: Cytotoxicity against human Hs578T cells assessed as growth inhibition at 10 uM after 48 hrs by sulphorhodamine B assay; format: functional; conditions: read-out: GI; method in brief: as §1
[24] = test system: SK-OV-3; assay: Cytotoxicity against human SKOV3 cells assessed as growth inhibition at 10 uM after 48 hrs by sulphorhodamine B assay; format: functional; conditions: SK-OV-3, 48 h, read-out: GI; method in brief: as §1
[25] = test system: HT-29; assay: Cytotoxicity against human HT-29 cells assessed as growth inhibition at 10 uM after 48 hrs by sulphorhodamine B assay; format: functional; conditions: HT-29, 48 h, read-out: GI; method in brief: as §1
[26] = test system: HCT-15; assay: Cytotoxicity against human HCT15 cells assessed as growth inhibition at 10 uM after 48 hrs by sulphorhodamine B assay; format: functional; conditions: HCT-15, 48 h, read-out: GI; method in brief: as §1
[27] = test system: NCI-H522; assay: Cytotoxicity against human NCI-H522 cells assessed as growth inhibition at 10 uM after 48 hrs by sulphorhodamine B assay; format: functional; conditions: NCI-H522, 48 h, read-out: GI; method in brief: as §1
[28] = test system: SNB-19; assay: Cytotoxicity against human SNB19 cells assessed as growth inhibition at 10 uM after 48 hrs by sulphorhodamine B assay; format: functional; conditions: SNB-19, 48 h, read-out: GI; method in brief: as §1
[29] = test system: LOX IMVI; assay: Cytotoxicity against human LOXIMVI cells assessed as growth inhibition at 10 uM after 48 hrs by sulphorhodamine B assay; format: functional; conditions: read-out: GI; method in brief: as §1
[30] = test system: M14; assay: Cytotoxicity against human M14 cells assessed as growth inhibition at 10 uM after 48 hrs by sulphorhodamine B assay; format: functional; conditions: M14, 48 h, read-out: GI; method in brief: as §1
[31] = test system: SNB-75; assay: Cytotoxicity against human SNB75 cells assessed as growth inhibition at 10 uM after 48 hrs by sulphorhodamine B assay; format: functional; conditions: SNB-75, 48 h, read-out: GI; method in brief: as §1
[32] = test system: DU-145; assay: Cytotoxicity against human DU145 cells assessed as growth inhibition at 10 uM after 48 hrs by sulphorhodamine B assay; format: functional; conditions: DU-145, 48 h, read-out: GI; method in brief: as §1
[33] = test system: CCRF-CEM; assay: Cytotoxicity against human CCRF-CEM cells assessed as growth inhibition at 10 uM after 48 hrs by sulphorhodamine B assay; format: functional; conditions: read-out: GI; method in brief: as §1
[34] = test system: A498; assay: Cytotoxicity against human A498 cells assessed as growth inhibition at 10 uM after 48 hrs by sulphorhodamine B assay; format: functional; conditions: A498, 48 h, read-out: GI; method in brief: as §1
[35] = test system: NCI-H23; assay: Cytotoxicity against human NCI-H23 cells assessed as growth inhibition at 10 uM after 48 hrs by sulphorhodamine B assay; format: functional; conditions: NCI-H23, 48 h, read-out: GI; method in brief: as §1
[36] = test system: CAKI-1; assay: Cytotoxicity against human Caki1 cells assessed as growth inhibition at 10 uM after 48 hrs by sulphorhodamine B assay; format: functional; conditions: CAKI-1, 48 h, read-out: GI; method in brief: as §1
[37] = Cytotoxicity against human EKVX cells assessed as growth inhibition at 10 uM after 48 hrs by sulphorhodamine B assay; format: functional; conditions: read-out: GI; method in brief: as §1
[38] = test system: RXF 393; assay: Cytotoxicity against human RXF393 cells assessed as growth inhibition at 10 uM after 48 hrs by sulphorhodamine B assay; format: functional; conditions: RXF 393, 48 h, read-out: GI; method in brief: as §1
[39] = test system: ACHN; assay: Cytotoxicity against human ACHN cells assessed as growth inhibition at 10 uM after 48 hrs by sulphorhodamine B assay; format: functional; conditions: read-out: GI; method in brief: as §1
[40] = test system: MCF7; assay: Cytotoxicity against human MCF7 cells assessed as growth inhibition at 10 uM after 48 hrs by sulphorhodamine B assay; format: functional; conditions: MCF7, 48 h, read-out: GI; method in brief: as §1
[41] = test system: T47D; assay: Cytotoxicity against human T47D cells assessed as growth inhibition at 10 uM after 48 hrs by sulphorhodamine B assay; format: functional; conditions: read-out: GI; method in brief: as §1
[42] = test system: U-251; assay: Cytotoxicity against human U251 cells assessed as growth inhibition at 10 uM after 48 hrs by sulphorhodamine B assay; format: functional; conditions: U-251, 48 h, read-out: GI; method in brief: as §1
[43] = test system: MOLT-4; assay: Cytotoxicity against human MOLT4 cells assessed as growth inhibition at 10 uM after 48 hrs by sulphorhodamine B assay; format: functional; conditions: MOLT-4, 48 h, read-out: GI; method in brief: as §1

CC[n+]1c(-c2ccccc2)c2cc(N)ccc2c2ccc(N)cc21.[Br-] [HOMIDIUM BROMIDE]
Activity [1]: Active
IC50 [2]: 4 ng/mL

COc1ccc(-c2c3c(nc4nc(C)[nH]c(=O)c24)C(C)CCC3)cc1 (stereo not drawn)
inhibition of growth at 10 µM [3]: < 10%
inhibition of growth at 10 µM [4]: 14.2%
inhibition of growth at 10 µM [5]: 46.8%
inhibition of growth at 10 µM [6]: 11.2%
inhibition of growth at 10 µM [7]: 21.3%
inhibition of growth at 10 µM [8]: 10%
inhibition of growth at 10 µM [9]: 14.8%
inhibition of growth at 10 µM [10]: < 10%
inhibition of growth at 10 µM [11]: 21.8%
inhibition of growth at 10 µM [12]: 19%
inhibition of growth at 10 µM [13]: < 10%
inhibition of growth at 10 µM [14]: < 10%
inhibition of growth at 10 µM [15]: < 10%
inhibition of growth at 10 µM [16]: < 10%
inhibition of growth at 10 µM [17]: < 10%
inhibition of growth at 10 µM [18]: 13.6%
inhibition of growth at 10 µM [19]: < 10%
inhibition of growth at 10 µM [20]: < 10%
inhibition of growth at 10 µM [21]: < 10%
inhibition of growth at 10 µM [22]: 11.4%
inhibition of growth at 10 µM [23]: < 10%
inhibition of growth at 10 µM [24]: < 10%
inhibition of growth at 10 µM [25]: < 10%
inhibition of growth at 10 µM [26]: 11%
inhibition of growth at 10 µM [27]: 22%
inhibition of growth at 10 µM [28]: < 10%
inhibition of growth at 10 µM [29]: 17.3%
inhibition of growth at 10 µM [30]: < 10%
inhibition of growth at 10 µM [31]: < 10%
inhibition of growth at 10 µM [32]: < 10%
inhibition of growth at 10 µM [33]: 16.5%
inhibition of growth at 10 µM [34]: < 10%
inhibition of growth at 10 µM [35]: < 10%
inhibition of growth at 10 µM [36]: < 10%
inhibition of growth at 10 µM [37]: < 10%
inhibition of growth at 10 µM [38]: 12.5%
inhibition of growth at 10 µM [39]: 11.3%
inhibition of growth at 10 µM [40]: < 10%
inhibition of growth at 10 µM [41]: 18.2%
inhibition of growth at 10 µM [42]: < 10%
inhibition of growth at 10 µM [43]: 23.3%
